Assay outcomes deposited in PubChem by several laboratories.
Gli-Sufu block: Gli-Sufu pathway antagonism. Sufu-KO-LIGHT fibroblasts, Gli luciferase reporter luminescence. inhibition, % at 5 µM. 340,000 compounds, 0.74% hits;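 active means inhibition above about 55%, limit read from the data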;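 further: 0% = DMSO-treated cells and 100% = wells with medium but no cells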
CHOP inhibitor: inhibitors of CHOP induction in ER stress response | AID 2732 | inhibition, % at 10 µM | CHO-K1 CHOP-promoter luciferase, tunicamycin-induced, 15-18 h | 220,000 compounds, 3.8% hits;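 active means compounds that reduced the stress-induced luciferase reporter signal by more than about 70% of percent inhibition, limit read from the data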;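 further: 0% = tunicamycin plus vehicle and 100% = wells without tunicamycin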
XBP1 UPR activ: activators of adaptive arm of unfolded protein response (XBP1); CHO-XBP1 luciferase reporter, IRE1-XBP1 UPR activation, luminescence; percent of tunicamycin response, DMSO as zero; activation, % at 20 µM; AID 463104; 330,000 compounds, 0.33% hits;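 active means versus positive control, 20 µM dose yields 30% or more activation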;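 further: 100% = tunicamycin at 10 µg/mL and 0% = DMSO only wells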
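incubation = overnight seeding at 37 °C, 6 h compound treatment at 37 °C | assay system = CHO-XBP1 cells stably carrying IRE1-XBP1-driven luciferase reporter | input = 1000 cells per well | detection = luciferase luminescence | dosing = single point, 20 µM final compound, 1% DMSO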
CHOP UPR activ: activators of apoptotic arm of unfolded protein response (CHOP); CHO-CHOP luciferase reporter, UPR activation, luminescence; percent of tunicamycin response over DMSO baseline; activation, % at 10 µM; 330,000 compounds, 0.34% hits; AID 449763;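 active means at 10 µM dose, activation of 40% or more, normalized to positive control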;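 further: 100% = tunicamycin at 10 µg/mL and 0% = DMSO alone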
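Dosing – one dose, 10 µM in 0.5% DMSO · System – CHO-CHOP cells, stable luciferase reporter of PERK-eIF2a-CHOP signalling · Input – 500 cells/well · Control set – tunicamycin 10 µg/mL final as positive, DMSO-only wells as negative · Timing – 6 h compound treatment, 37 °C · Measure – % activation vs tunicamycin · Technique – luminescence read with Steady-Glo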
Jurkat NFkB inh: inhibitors of the PMA/ionomycin-induced NF-kB reporter in Jurkat cells. inhibition, % at 4 µM. PMA/ionomycin-induced NF-kB luciferase reporter, luminescence. AID 435003. 330,000 compounds, 0.53% hits; in the data active means inhibition above about 50%
697 NFkB inh: inhibitors of the PMA/ionomycin-induced NF-kB reporter in 697 B cells; 697 B-cell NF-kB luciferase reporter, 16 h; inhibition, % at 4 µM; 330,000 compounds, 0.33% hits; AID 435022; in the data active means inhibition above about 35%
Gli-Sufu confirm: confirmation of Gli-SUFU pathway antagonists. shares compounds with Gli-Sufu block. Sufu-KO-LIGHT cells, Gli luciferase reporter, luminescence. inhibition, % at 5 µM. 2,500 compounds, 40% hits. AID 602428;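 active means mean inhibition at 5 µM reaching about 45%, limit read from the data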;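 further: plate controls were DMSO-treated cells for no effect and wells lacking cells for full effect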
Gli cytotox: counter-screen for Gli-SUFU antagonists: cytotoxicity; shares compounds with Gli-Sufu block; Sufu-KO-LIGHT cells cytotoxicity, ATP luminescence; cytotoxicity, % at 5 µM; 2,500 compounds, 32% hits; AID 651994;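 active means mean cytotoxicity at 5 µM above about 25%, limit read from the data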;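 further: cells exposed to compound overnight for roughly 16 to 18 hours; plate controls were DMSO wells with cells for no effect and medium without cells for full effect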
Wnt3a cs: Wnt3a reporter inhibition counter-screen | AID 651995 | 2,500 compounds, 20% hits | shares compounds with Gli-Sufu block | inhibition, % at 6.25 µM | Wnt-LIGHT cells, Wnt3a-driven luciferase reporter, luminescence;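 active means mean inhibition above about 25%, limit read from the data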
* marks the source's active call; other numbers are inactive results; x = not tested or not shown. An excerpt weighted towards active compounds, which were near 3.9% of everything screened.

SMILES	Gli-Sufu block	CHOP inhibitor	XBP1 UPR activ	CHOP UPR activ	Jurkat NFkB inh	697 NFkB inh	Gli-Sufu confirm	Gli cytotox	Wnt3a cs
CSC1=C(C#N)C(c2ccc3c(c2)OCO3)C2=C(CCCC2=O)N1 (stereo not drawn)	-5	19	-2	0	3	-8	x	x	x
CCOC(=O)N1CCN(Cc2nc3c(c(=O)n(C)c(=O)n3C)n2CCCc2ccccc2)CC1	99*	1	3	-2	-32	-3	19	1	-34
O=C(O)COCC(=O)N1CCCN(c2nccc(C(F)(F)F)n2)CC1	3	x	-2	-2	1	6	x	x	x
CCCCn1c(=O)[nH]c(=O)c2c1nc(-c1ccc(-c3ccccc3)cc1)n2C	53	x	22	6	4	4	33	12	-11
COc1cccc(NC(=O)CNC(=O)[C@@H]2Cc3ccccc3CN2C(=O)OC(C)(C)C)c1	65*	x	-2	1	11	7	24	9	-27
O=C(CSc1nnc(-c2ccccc2O)o1)N1CCCCC1	-17	x	-1	1	-13	7	x	x	x
O=C(CN1CCN(Cc2ccccc2)CC1)Nc1nnc(C(F)(F)F)s1	63*	x	-2	3	-27	-39	28	-3	-18
COc1ccc(C(=O)Nc2ccc(Cl)c(S(=O)(=O)N3CCOCC3)c2)cc1	-3	x	-4	0	17	-6	x	x	x
COc1cc(OC)cc(C(=O)OCC(=O)c2ccc(S(=O)(=O)N3CCCCC3)cc2)c1	96*	x	-2	-2	-9	0	13	12	-20
COCCN(C(=O)COC(=O)C1CCC(C(C)(C)C)CC1)c1c(N)n(Cc2ccccc2)c(=O)[nH]c1=O (stereo not drawn)	72*	x	-2	-1	-9	10	81*	28*	8
COCCn1c(SCC(=O)/C=C2\N(C)c3ccccc3C2(C)C)nnc1-c1ccncc1	59*	40	1	-1	7	-4	34	2	-35
COc1ccc(C)cc1-n1nnnc1SCn1nnc2ccccc2c1=O	58*	37	-3	4	28	-16	64*	31*	32*
NC1=NC[C@H](c2ccccc2)N1CCCCC1CCCCC1	62*	11	-3	0	24	-20	54*	34*	23
O=C(Nc1ccc(S(=O)(=O)NC2CCCCC2)cc1)c1ccco1	12	23	-1	0	13	-12	x	x	x
Cc1csc(-c2cccnc2)n1	99*	-4	-3	0	-2	-12	14	-6	16
CCCCNc1nc(N(C)c2ccccc2)nc(-n2ccnc2)n1	14	70	11	2	-5	-59	x	x	x
Cc1cc(-c2cccnc2)c(C#N)c(SCc2cccc(F)c2)n1	55	55	3	-1	-7	-1	31	22	2
CCn1c(CNC(=O)c2cccc(C)c2)nnc1SCC(=O)N1CCOCC1	-1	x	-3	2	3	-3	x	x	x
O=C(NCCCn1ccnc1)/C(=C\c1cccnc1)NC(=O)c1cccc(Br)c1	98*	-42	-2	1	-11	-22	37	13	13
Cc1[nH]c2ccccc2c1/C=C/c1nc2ccccc2c(=O)n1-c1cccc([N+](=O)[O-])c1	50	16	10	8	4	-13	20	8	-8
COC(=O)c1c(NC(=O)COC(=O)C2CCC2)sc(C)c1C	7	x	1	-1	-17	13	x	x	x
NC(=O)CC(NC(=O)Cc1ccc(Br)cc1)c1ccc(NC2CCCCCC2)c([N+](=O)[O-])c1 (stereo not drawn)	-15	49	-2	0	18	8	x	x	x
